Source: PubChem BioAssay
An excerpt weighted towards active compounds, which were near 2.7% of everything screened.
PAFAH2 FP inh = inhibitors of human PAFAH2; inhibition, % at 3.39 µM; 0.99% of 340,000 active; recombinant PAFAH2, FP-rhodamine activity probe, fluorescence polarization; Q99487; AID 492956;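 active means inhibition above the mean over all tested compounds plus 3 SD, cut at about 30% in these data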;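 further: inhibitors block probe labeling of enzyme so polarization drops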
RBBP9 inh = human RBBP9 hydrolase inhibition | recombinant RBBP9, FP-Rh probe fluorescence polarization | inhibition, % at 7.94 µM | 0.2% of 220,000 active | AID 1515;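 active means inhibition above the campaign mean of all tested compounds plus 3 SD, cut at about 14% in these data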
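Test system – recombinant human RBBP9 · Input – RBBP9 2.5 µM in dispensing solution, pre-mixing · Medium – Tris buffer pH 8.0, NaCl, Pluronic · Schedule – preincubation 30 min plus labeling 45 min at 25 °C · Measured by – fluorescence polarization · Measure – % inhibition · Controls – DMSO and no-protein wells · Replicates – one well per compound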
PAFAH1B2 inh = blocks human PAF acetylhydrolase 1b catalytic subunit 2. recombinant PAFAH1B2, FP-rhodamine activity probe, fluorescence polarization. P68402. AID 492953. 1.2% of 340,000 active. inhibition, % at 3.39 µM;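 active means inhibition above the mean of all tested compounds plus 3 SD, cut at about 24% in these data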
PAFAH1B3 FP inh = PAFAH1B3 (human) inhibition; recombinant PAFAH1B3, FP-rhodamine probe, fluorescence polarization; inhibition, % at 3.39 µM; 0.28% of 340,000 active; AID 492972;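 active means inhibition above the screen-wide average of all tested compounds plus 3 SD, cut at about 25% in these data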
Target sequence (Q15102 whole entry, looked up): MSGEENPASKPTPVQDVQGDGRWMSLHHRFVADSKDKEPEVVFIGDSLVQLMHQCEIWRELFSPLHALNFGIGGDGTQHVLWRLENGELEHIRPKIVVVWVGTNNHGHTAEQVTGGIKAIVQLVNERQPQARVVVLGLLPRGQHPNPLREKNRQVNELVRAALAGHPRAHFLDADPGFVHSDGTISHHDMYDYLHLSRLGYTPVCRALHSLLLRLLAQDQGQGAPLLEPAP
pPAFAH inh = inhibitors of human plasma PAF acetylhydrolase (pPAFAH); Q13093; recombinant pPAFAH, FP-rhodamine probe fluorescence polarization; inhibition, % at 3.39 µM; 1.5% of 330,000 active;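 active means inhibition above the mean inhibition across the screen plus 3 SD, cut at about 25% in these data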;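 further: inhibitors block binding of the rhodamine activity-based probe so polarization drops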
Target sequence (Q13093 whole entry, looked up): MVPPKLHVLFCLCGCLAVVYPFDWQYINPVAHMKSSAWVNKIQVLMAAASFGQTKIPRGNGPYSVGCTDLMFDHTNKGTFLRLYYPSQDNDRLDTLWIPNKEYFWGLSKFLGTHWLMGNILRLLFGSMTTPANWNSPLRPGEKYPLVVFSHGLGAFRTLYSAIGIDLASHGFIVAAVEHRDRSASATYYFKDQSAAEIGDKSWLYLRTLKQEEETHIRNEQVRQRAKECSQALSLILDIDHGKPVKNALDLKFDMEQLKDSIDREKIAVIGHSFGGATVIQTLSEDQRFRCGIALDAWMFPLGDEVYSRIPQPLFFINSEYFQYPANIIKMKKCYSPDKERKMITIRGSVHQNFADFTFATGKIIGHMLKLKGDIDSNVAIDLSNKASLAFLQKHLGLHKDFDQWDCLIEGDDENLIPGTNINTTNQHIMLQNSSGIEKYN
Numbers stand for hits; . = inactive; / = no result shown.

SMILES | PAFAH2 FP inh | RBBP9 inh | PAFAH1B2 inh | PAFAH1B3 FP inh | pPAFAH inh
Cc1cc(C)n(CCNc2nc3nonc3nc2N2CCCCC2)n1 | . | . | . | . | 28
COc1ccc(NC(=O)Cc2c(SC)c3ccccc3n2Cc2ccccc2)cc1 | . | . | . | . | .
Cc1cc(C)c(NC(=O)CN(C)C(=O)C2CC(=O)N(c3cccc4ccccc34)C2)c(C)c1 (stereo unspecified) | . | / | . | . | .
CCNC(=S)NNC(=O)c1cc(-c2cccc(C)c2)nc2ccccc12 | . | . | 31.9 | . | .
Cc1cc(C)c([N+](=O)[O-])cc1-c1ccc(/C=N/c2c(-c3ccco3)nc3ccccn23)o1 | . | . | . | . | 32
COc1cc(Cl)c(C)cc1NC(=O)CSCC#N | . | . | . | . | .
CCN(C(=O)CSc1nnc(SC)s1)c1c(N)n(Cc2ccccc2)c(=O)[nH]c1=O | . | / | . | . | .
Cc1ccc2nc(SCC(=O)N/N=C/c3ccc(C(=O)O)cc3)cc(C)c2c1 | . | / | . | . | .
N#CCSc1nc(Nc2ccc3c(c2)OCO3)c2ccccc2n1 | . | . | . | . | 26.0
O=C1c2ccccc2[C@@H]2C[C@@H](O)[C@H](Nc3ccccc3)CCN12 | . | / | . | . | .
CCOC(=O)N1CCN(C(=O)c2ccccc2NC(=O)COc2ccccc2)CC1 | . | / | 49 | . | .
Brc1ccc(C=Nc2ccc3c(c2)OCCOCCOCCO3)s1 | . | . | . | . | .
C[C@@H](C(=O)NNC(=O)c1ccc(Cl)cc1)N1C(=O)C2CC=CCC2C1=O (stereo partly specified) | . | / | . | . | .
COc1ccc(NC(=O)c2cccnc2)cc1 | . | / | . | . | .
Cc1ccc(C(=O)N2CC(C)CC(C)C2)cc1S(=O)(=O)N1CCCCC1 (stereo unspecified) | . | / | . | . | .
CCC(C)NCCCOc1c(C)cc(C)cc1Br (stereo unspecified) | . | . | . | . | .
COc1ccc(N(CC(=O)NC(C)(C)C)S(=O)(=O)c2ccccc2)cc1OC | . | . | . | . | .
CCOC(=O)c1ccc(NC(=S)NNC(=O)c2cc(-c3cccnc3)nc3ccccc23)cc1 | . | / | . | . | 29.6
Cn1nnc(NC(=O)CSc2ccc(Cl)cc2)n1 | . | . | 25 | . | .
O=C(OCC(=O)N1CCN(C(=O)COC(=O)c2ccncc2)CC1)c1ccncc1 | . | . | . | . | 27
CN(C)S(=O)(=O)c1ccc(Cl)c(NC(=O)CN2CCc3ccccc3C2)c1 | . | . | . | . | .
Cc1c(NC(=O)C(C)OC(=O)c2ccc([N+](=O)[O-])s2)c(=O)n(-c2ccccc2)n1C (stereo unspecified) | . | . | . | 33 | 30
CC(=O)c1sc(C(C)(C)C)cc1NC(=O)CCC(=O)O | . | . | . | . | .
O=[N+]([O-])c1ccc(SCCc2ccccn2)cc1 | . | . | . | . | .
O=C(Nc1ccc(Br)cc1)c1cccc(S(=O)(=O)Nc2cnc3ccccc3c2)c1 | . | . | . | . | 27
SMILES | PAFAH2 FP inh | RBBP9 inh | PAFAH1B2 inh | PAFAH1B3 FP inh | pPAFAH inh
CCN1C(=O)/C(=C\c2ccc(-c3ccc([N+](=O)[O-])cc3OC)o2)SC1=Nc1cccc(C(=O)O)c1 | . | . | 24 | . | /
C=CCn1c(COc2ccc(Cl)cc2)nnc1SCC(=O)N/N=C/c1ccccc1 | . | . | . | . | .
CC(C)(C)[C@H]1COC(=O)CCCC/C=C\C[C@H](CC(=O)N(CCO)Cc2ccccc2)C(=O)N1 | . | / | . | . | .
CCOCCc1nnc(NC(=O)Cc2c(F)cccc2Cl)s1 | . | . | . | . | .
C1CCCC(NC2=NCCO2)CCC1 | . | . | . | . | .
COc1ccc(-c2cc(C)no2)cc1S(=O)(=O)N(C)c1ccc(C)cc1 | . | / | . | . | .
Nc1cccc2cc(S(=O)(=O)O)ccc12 | 30 | / | 31 | 49 | /
Cc1nn(CC(=O)NNC(=S)NCC2CCCO2)c(C)c1Br (stereo unspecified) | . | / | . | . | 28
CCC(C)(C)n1nnnc1C(c1ccncc1)N1CCC(Cc2ccccc2)CC1 (stereo unspecified) | . | . | . | . | 26
CCN1CCN(c2cc(N3CCN(C(=O)c4ccco4)CC3)c3c4c(onc24)-c2ccccc2C3=O)CC1 | . | / | . | . | 27
Cc1ccc(S(=O)(=O)NNC(=O)C(=O)NNS(=O)(=O)c2ccc(C)cc2)cc1 | . | . | 28 | . | .
OCCCNc1cc(-c2ccccc2)nc2cc(-c3ccc(F)cc3)nn12 | . | / | 26 | . | .
O=C(CCCN1C(=O)c2ccccc2C1=O)NCCN1C(=O)S/C(=C\c2cccs2)C1=O | . | . | . | . | .
CCOC(=O)c1c(N)sc(-c2ccccc2)c1C | . | . | . | . | 34
CCOC(=O)c1sc(Nc2nc3c(OC)cccc3s2)nc1C | . | . | . | . | 30
C[C@@H]1O[C@@H](OC2C(O)C(OCCc3ccc(O)c(O)c3)OC(CO)C2OC(=O)/C=C/c2ccc(O)c(O)c2)[C@H](O)[C@H](O)[C@H]1O (stereo partly specified) | / | / | / | / | 46
O=C(Nc1nnc(CCc2ccccc2)s1)c1cccc(F)c1 | . | / | 25 | . | .
Cc1ccc(S(=O)(=O)N(C)c2ccc(OC(=O)CN3C(=O)NC(C)(c4ccccc4)C3=O)cc2)cc1C (stereo unspecified) | . | / | . | . | /
CCc1ccc(C2CC(c3ccc(Cl)cc3)n3nc(N)nc3N2)cc1 (stereo unspecified) | . | . | 36.2 | . | .
Cc1ccc(S(=O)(=O)Nc2ccccc2-c2ccccc2NS(=O)(=O)c2ccc(C)cc2)cc1 | . | . | 59 | . | 25
CN1CCN(c2cc(N3CCc4ccccc4C3)c(F)cc2[N+](=O)[O-])CC1 | . | . | . | . | .
CC(=O)C(N=Nc1ccccc1)(Sc1nnc(-c2ccccc2)n1-c1ccccc1)C(=O)Nc1ccccc1 (stereo unspecified) | . | . | 26 | . | .
N#CCc1ccc(NS(=O)(=O)c2ccc(C3CCCCC3)cc2)cc1 | . | . | . | . | .
NC(=O)C1(N2CCCCC2)CCN(CC(=O)Nc2ccc(Oc3ccccc3)cc2)CC1 | . | . | . | . | 28
CCOc1cc(CNCCSc2nnnn2C)cc(Br)c1OCc1ccccc1F | . | . | . | . | 25.4
SMILES | PAFAH2 FP inh | RBBP9 inh | PAFAH1B2 inh | PAFAH1B3 FP inh | pPAFAH inh
COCc1cccc(C(=O)NC(c2ccccc2)c2ccccc2)c1 | . | / | . | . | .
Cc1ccc(S(=O)(=O)NCC2(c3ccccc3)CCOCC2)cc1 | . | . | 26 | . | .
COc1ccc(NC(=O)CN2C(=O)/C(=C3\SC(=S)N(C4CCS(=O)(=O)C4)C3=O)c3ccccc32)cc1 (stereo unspecified) | / | . | / | / | .
COc1ccc(NS(=O)(=O)c2cccc(C(=O)N3CCCCCCC3)c2)cc1 | . | / | . | . | 34
CNC(=O)c1[nH]cnc1C(=O)NCC(=O)OCc1ccccc1 | . | / | . | . | .
CCOc1ccc(CCNC(=O)C2(c3ccccc3)CC2)cc1OCC | . | / | . | . | .
COc1cc(CNC(=O)c2ccc3c(c2)S(=O)(=O)c2ccccc2C3=O)cc(OC)c1 | . | / | . | . | .
CCC(C)NC(=O)C(=O)NC1CCCC1 (stereo unspecified) | . | . | . | . | /
O=C1CSC(c2ccccc2)N1c1cccnc1 (stereo unspecified) | . | . | . | . | .
Cc1cccc(OCc2nnc(-c3ccc(F)cc3)o2)c1 | . | / | . | . | .
